Source: ChEMBL document CHEMBL3351711, “Design, synthesis and biological evaluation of novel 6H-benzo[c]chromen-6-one, and 7,8,9,10-tetrahydro-benzo[c]chromen-6-one derivatives as potential cholinesterase inhibitors” (Bioorg Med Chem, 2014)

Tests used:
[1] = target: Acetylcholinesterase (Homo sapiens, UniProt P22303); assay: Inhibition of human recombinant AChE using acetylthiocholine iodide substrate incubated for 15 mins by spectrophotometry based Ellman's method
[2] = target: Cholinesterase (Homo sapiens, UniProt P06276); assay: Inhibition of human recombinant BuChE using butyrylthiocholine iodide substrate incubated for 15 mins by spectrophotometry based Ellman's method
[3] = species on record: Homo sapiens; assay: Selectivity index, ratio of IC50 for human recombinant BuChE to IC50 for human recombinant AChE
[4] = test system: Rattus norvegicus; assay: Antagonism of scopolamine-induced passive avoidance in Wistar rat assessed as latency of visiting dark box measured for 5 mins at 1 mg/kg, po dosed 30 mins after scopolamine challenge and measured 1 hr post dose; format: functional
How it was run: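 Rats, 10 per compound. Scopolamine 1 mg/kg ip given 30 min before the test compound (1 mg/kg oral). One hour after dosing, rats placed in the illuminated compartment with the door closed for 30 s habituation. Door then opens automatically and latency to enter the dark box is timed over 5 min. Antagonism (%) is scaled against the latency difference between no-scopolamine and scopolamine-only groups, taken as 100%.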

[5] = species on record: Homo sapiens; assay: Selectivity index, ratio of IC50 for human recombinant AChE to IC50 for human recombinant BuChE
How it was run: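 Modified Ellman assay in Tris-HCl pH 8.0 with DTNB (0.34 mM final). Human recombinant AChE (0.4 U/mL solution) with acetylthiocholine iodide; human recombinant BuChE (1.6 U/mL solution) with butyrylthiocholine iodide (1.5 mM final). 15 min at 27 °C, read at 412 nm against enzyme-free blank and inhibitor-free control, in triplicate. IC50s fitted by sigmoidal Hill slope; ratio of the two IC50s.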

Sequence of Acetylcholinesterase (P22303 whole entry): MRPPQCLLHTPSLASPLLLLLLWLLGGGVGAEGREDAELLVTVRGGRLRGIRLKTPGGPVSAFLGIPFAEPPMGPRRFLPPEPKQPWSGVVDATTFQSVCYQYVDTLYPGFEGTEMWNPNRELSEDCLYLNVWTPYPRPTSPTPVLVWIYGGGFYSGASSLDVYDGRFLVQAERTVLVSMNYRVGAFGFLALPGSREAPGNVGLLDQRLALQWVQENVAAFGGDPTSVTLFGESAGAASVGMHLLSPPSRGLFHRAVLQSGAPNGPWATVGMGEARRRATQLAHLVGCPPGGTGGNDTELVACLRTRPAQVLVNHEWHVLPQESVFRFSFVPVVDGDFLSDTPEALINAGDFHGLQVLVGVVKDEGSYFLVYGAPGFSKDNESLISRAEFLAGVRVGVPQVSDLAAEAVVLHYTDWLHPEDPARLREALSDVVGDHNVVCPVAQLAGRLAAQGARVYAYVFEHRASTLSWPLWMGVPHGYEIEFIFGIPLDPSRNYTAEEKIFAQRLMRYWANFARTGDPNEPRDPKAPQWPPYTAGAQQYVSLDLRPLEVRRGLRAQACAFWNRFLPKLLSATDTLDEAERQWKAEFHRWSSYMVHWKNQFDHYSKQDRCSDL
Sequence of Cholinesterase (P06276 whole entry): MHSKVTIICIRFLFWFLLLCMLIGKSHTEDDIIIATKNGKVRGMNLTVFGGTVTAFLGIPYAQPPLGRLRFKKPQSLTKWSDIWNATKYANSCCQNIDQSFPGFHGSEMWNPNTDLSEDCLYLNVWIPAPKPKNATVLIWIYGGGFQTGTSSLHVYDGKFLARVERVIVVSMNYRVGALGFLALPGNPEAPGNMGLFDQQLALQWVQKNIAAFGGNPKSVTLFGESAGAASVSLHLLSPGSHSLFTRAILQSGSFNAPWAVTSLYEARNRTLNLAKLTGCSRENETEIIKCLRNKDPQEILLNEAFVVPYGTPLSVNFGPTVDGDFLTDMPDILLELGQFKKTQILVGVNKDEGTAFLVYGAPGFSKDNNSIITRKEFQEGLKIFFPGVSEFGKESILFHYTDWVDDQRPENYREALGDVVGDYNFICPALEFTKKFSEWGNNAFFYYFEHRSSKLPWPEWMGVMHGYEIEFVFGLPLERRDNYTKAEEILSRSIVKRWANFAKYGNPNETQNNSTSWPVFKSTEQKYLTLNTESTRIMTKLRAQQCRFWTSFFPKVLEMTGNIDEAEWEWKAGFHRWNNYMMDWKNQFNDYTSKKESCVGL

## CN(CCCOc1ccc2c(c1)oc(=O)c1ccccc12)Cc1ccccc1
[1]
  IC50: 8.5 µM
[2]
  IC50: 14.9 µM
[3]
  Ratio IC50: 1.7

## COc1cccc(CN(C)CCCOc2ccc3c4c(c(=O)oc3c2)CCCC4)c1
[1]
  IC50: 2.7 µM
[2]
  IC50: > 40 µM
[3]
  Ratio IC50: > 14

## O=c1oc2cc(OCCN3CCC(Cc4ccccc4)CC3)ccc2c2ccccc12
[1]
  IC50: 20 µM
[2]
  IC50: > 40 µM
[3]
  Ratio IC50: > 2

## COc1cccc(CC2CCN(CCOc3ccc4c(c3)oc(=O)c3ccccc34)CC2)c1
[1]
  IC50: 29.3 µM
[2]
  IC50: > 40 µM
[3]
  Ratio IC50: > 1

## COc1cccc(CC2CCN(CCOc3ccc4c5c(c(=O)oc4c3)CCCC5)CC2)c1
[1]
  IC50: 37.2 µM
[2]
  IC50: > 40 µM
[3]
  Ratio IC50: > 1

## CC(c1ccc2c(c1)oc(=O)c1ccccc12)N(C)C (racemic)
[4]
  inhibition in vivo at 1 mg/kg: 70%
[3]
  Ratio IC50: 1.6

## CN(CCCOc1ccc2c3c(c(=O)oc2c1)CCCC3)Cc1ccccc1
[1]
  IC50: 2.1 µM
[2]
  IC50: 15.9 µM
[3]
  Ratio IC50: 7.6

## O=c1oc2cc(OCCN3CCN(Cc4ccccc4)CC3)ccc2c2ccccc12
[1]
  IC50: 0.9 µM
[2]
  IC50: 12.1 µM
[3]
  Ratio IC50: 13.4

## COc1cccc(CN(C)CCCCOc2ccc3c4c(c(=O)oc3c2)CCCC4)c1
[1]
  IC50: 1.7 µM
[2]
  IC50: > 40 µM
[3]
  Ratio IC50: > 23

## CN(CCCCOc1ccc2c(c1)oc(=O)c1ccccc12)Cc1ccccc1
[1]
  IC50: 1.1 µM
[4]
  inhibition in vivo at 1 mg/kg: 62%
[2]
  IC50: 6.5 µM
[3]
  Ratio IC50: 5.9

## O=c1oc2cc(OCCN3CCN(Cc4ccccc4)CC3)ccc2c2c1CCCC2
[1]
  IC50: 1.3 µM
[2]
  IC50: 32 µM
[3]
  Ratio IC50: 24.6

## COc1cccc(CC2CCN(CCCOc3ccc4c(c3)oc(=O)c3ccccc34)CC2)c1
[1]
  IC50: 18.5 µM
[2]
  IC50: > 40 µM
[3]
  Ratio IC50: > 2

## O=c1oc2cc(OCCCCN3CCC(Cc4ccccc4)CC3)ccc2c2ccccc12
[1]
  IC50: 14.2 µM
[2]
  IC50: > 40 µM
[3]
  Ratio IC50: > 2

## CC(c1cc(O)c2c(c1)oc(=O)c1ccccc12)N(C)C (racemic)
[5]
  Ratio IC50: 4.5
[4]
  inhibition in vivo at 1 mg/kg: 49%

## COc1cccc(CC2CCN(CCCCOc3ccc4c5c(c(=O)oc4c3)CCCC5)CC2)c1
[1]
  IC50: 13.7 µM
[2]
  IC50: 27.8 µM
[3]
  Ratio IC50: 2

## O=c1oc2cc(OCCCN3CCC(Cc4ccccc4)CC3)ccc2c2ccccc12
[1]
  IC50: 4.1 µM
[2]
  IC50: 21.3 µM
[3]
  Ratio IC50: 5.2

## CCN(C)C(=O)Oc1cc(C(C)N(C)C)c2c(c1)oc(=O)c1ccccc12 (racemic)
[5]
  Ratio IC50: > 4
[1]
  IC50: > 40 µM

## CC(c1cc(O)cc2oc(=O)c3ccccc3c12)N(C)C (racemic)
[2]
  IC50: > 40 µM
[3]
  Ratio IC50: > 1

## COc1cccc(CN(C)CCOc2ccc3c(c2)oc(=O)c2ccccc23)c1
[1]
  IC50: 18.4 µM
[2]
  IC50: 33.2 µM
[3]
  Ratio IC50: 1.8

## O=c1oc2cc(OCCCN3CCN(Cc4ccccc4)CC3)ccc2c2c1CCCC2
[1]
  IC50: 0.9 µM
[4]
  inhibition in vivo at 1 mg/kg: 58%
[2]
  IC50: 3.1 µM
[3]
  Ratio IC50: 3.4

## COc1cccc(CN(C)CCCOc2ccc3c(c2)oc(=O)c2ccccc23)c1
[1]
  IC50: 20.9 µM
[2]
  IC50: 29.2 µM
[3]
  Ratio IC50: 1.4

## COc1cccc(CN2CCN(CCCOc3ccc4c5c(c(=O)oc4c3)CCCC5)CC2)c1
[1]
  IC50: 6.2 µM
[2]
  IC50: 18.4 µM
[3]
  Ratio IC50: 2.9

## O=c1oc2cc(OCCCCN3CCC(Cc4ccccc4)CC3)ccc2c2c1CCCC2
[1]
  IC50: 9.2 µM
[2]
  IC50: 20.1 µM
[3]
  Ratio IC50: 2.2

## COc1cccc(CN2CCN(CCCCOc3ccc4c5c(c(=O)oc4c3)CCCC5)CC2)c1
[1]
  IC50: 8.7 µM
[2]
  IC50: 23.4 µM
[3]
  Ratio IC50: 2.7

## O=c1oc2cc(OCCCCN3CCN(Cc4ccccc4)CC3)ccc2c2c1CCCC2
[1]
  IC50: 6.4 µM
[2]
  IC50: 14.6 µM
[3]
  Ratio IC50: 2.3

## C[C@@H](c1ccc2c(c1)oc(=O)c1ccccc12)N(C)C
[4]
  inhibition in vivo at 1 mg/kg: 71%
[3]
  Ratio IC50: 2.1

## COc1cccc(CN2CCN(CCCOc3ccc4c(c3)oc(=O)c3ccccc34)CC2)c1
[1]
  IC50: 18 µM
[2]
  IC50: > 40 µM
[3]
  Ratio IC50: > 2

## CN(CCOc1ccc2c(c1)oc(=O)c1ccccc12)Cc1ccccc1
[1]
  IC50: 6.7 µM
[2]
  IC50: 14.1 µM
[3]
  Ratio IC50: 2.1

## O=c1oc2cc(OCCCN3CCC(Cc4ccccc4)CC3)ccc2c2c1CCCC2
[1]
  IC50: 4.3 µM
[2]
  IC50: > 40 µM
[3]
  Ratio IC50: > 9

## CCN(C)C(=O)Oc1cccc([C@H](C)N(C)C)c1 (racemic) [RIVASTIGMINE]
[4]
  inhibition in vivo at 1 mg/kg: 85%

## COc1cc(C(C)N(C)C)cc2oc(=O)c3ccccc3c12 (racemic)
[4]
  inhibition in vivo at 1 mg/kg: 71%
[3]
  Ratio IC50: 7.5

## O=c1oc2cc(OCCCCN3CCN(Cc4ccccc4)CC3)ccc2c2ccccc12
[1]
  IC50: 8.2 µM
[2]
  IC50: > 40 µM
[3]
  Ratio IC50: > 4

## COc1cc2c(cc1OC)C(=O)C(CC1CCN(Cc3ccccc3)CC1)C2 (configuration not stated) [DONEPEZIL]
[4]
  inhibition in vivo at 1 mg/kg: 58%

## CN(CCOc1ccc2c3c(c(=O)oc2c1)CCCC3)Cc1ccccc1
[1]
  IC50: 2.8 µM
[2]
  IC50: > 40 µM
[3]
  Ratio IC50: > 14

## O=c1oc2cc(OCCCN3CCN(Cc4ccccc4)CC3)ccc2c2ccccc12
[1]
  IC50: 0.8 µM
[4]
  inhibition in vivo at 1 mg/kg: 85%
[2]
  IC50: 3.7 µM
[3]
  Ratio IC50: 4.6

## COc1cccc(CN(C)CCCCOc2ccc3c(c2)oc(=O)c2ccccc23)c1
[1]
  IC50: 8.3 µM
[2]
  IC50: 17.6 µM
[3]
  Ratio IC50: 2.1

## COc1cccc(CN(C)CCOc2ccc3c4c(c(=O)oc3c2)CCCC4)c1
[1]
  IC50: 6 µM
[2]
  IC50: > 40 µM
[3]
  Ratio IC50: > 6

## COc1cccc(CC2CCN(CCCCOc3ccc4c(c3)oc(=O)c3ccccc34)CC2)c1
[1]
  IC50: 27.4 µM
[2]
  IC50: > 40 µM
[3]
  Ratio IC50: > 1

## CN(CCCCOc1ccc2c3c(c(=O)oc2c1)CCCC3)Cc1ccccc1
[1]
  IC50: 1 µM
[4]
  inhibition in vivo at 1 mg/kg: 65%
[2]
  IC50: 18.9 µM
[3]
  Ratio IC50: 18.9

## COc1cccc(CN2CCN(CCCCOc3ccc4c(c3)oc(=O)c3ccccc34)CC2)c1
[1]
  IC50: 21.3 µM
[2]
  IC50: > 40 µM
[3]
  Ratio IC50: > 1

## COc1cc(C(C)N(C)C)c2c(c1)oc(=O)c1ccccc12 (racemic)
[3]
  Ratio IC50: 1.6

## O=c1oc2cc(OCCN3CCC(Cc4ccccc4)CC3)ccc2c2c1CCCC2
[1]
  IC50: 8.1 µM
[2]
  IC50: > 40 µM
[3]
  Ratio IC50: > 5

## COc1cccc(CN2CCN(CCOc3ccc4c(c3)oc(=O)c3ccccc34)CC2)c1
[1]
  IC50: 11.4 µM
[2]
  IC50: > 40 µM
[3]
  Ratio IC50: > 3

## COc1cccc(CC2CCN(CCCOc3ccc4c5c(c(=O)oc4c3)CCCC5)CC2)c1
[1]
  IC50: 4.9 µM
[2]
  IC50: > 40 µM
[3]
  Ratio IC50: > 8

## COc1cccc(CN2CCN(CCOc3ccc4c5c(c(=O)oc4c3)CCCC5)CC2)c1
[1]
  IC50: 7.3 µM
[2]
  IC50: > 40 µM
[3]
  Ratio IC50: > 5
